Experiments:
Rattus norvegicus [1] = organism: Rattus norvegicus; assay: Inhibition of U-46619 (3x10E-8 M) induced contraction in rat thoracic aorta; type: functional, organism-based
How it was run: (§1)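 Aortic rings were held under 1.0 g resting tension and gassed with 95% O₂/5% CO₂. After 1 h equilibration, 3×10⁻⁸ M U-46619 was added; once tension stabilised, compound was added cumulatively. The concentration giving 50% relaxation of the maximal U-46619 tension was derived by regression. Values are mean ± SEM from three dose groups of four preparations.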

Oryctolagus cuniculus [2] = organism: Oryctolagus cuniculus; assay: Compound was tested for agonist activity on rabbit PRP; type: functional
How it was run: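 Rabbit platelet-rich plasma was exposed to compound alone at 10⁻⁴ M to test for partial agonism. Response is expressed relative to the response to 0.1 μM U-46619, which is set at 100.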

Oryctolagus cuniculus [3] = organism: Oryctolagus cuniculus; assay: Compound was tested for agonist activity on rabbit aorta; type: functional
How it was run: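 Rabbit aortic strips were exposed to compound alone at 10⁻⁵ M to test for partial agonism. Tension is expressed relative to the response to 40 mM KCl, which is set at 100.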

[4] = system: Thromboxane A2 receptor (Oryctolagus cuniculus); assay: Selectivity index for the TXA2 t-receptor was the difference between the IC50 values in the aggregation and contraction assay
Homo sapiens = organism: Homo sapiens; assay: Effect on TXB2 formation of human platelets; type: functional, organism-based
How it was run: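 Washed human platelets were sonicated in 50 mM phosphate buffer (pH 7.4) with 1 mM EDTA. They were preincubated with compound and 1 mM GSH for 5 min at 37 °C, then given [1-¹⁴C]arachidonic acid for 5 min. Eicosanoids were extracted and separated by TLC, and TXB₂ radioactivity was counted. IC₅₀ was derived by regression.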

Rattus norvegicus [5] = organism: Rattus norvegicus; assay: Compound was tested for the inhibition U-46619 (3 x10 E -8 M) induced contraction against in rat thoracic aorta; type: functional, organism-based; how it was run: as §1
[6] = Selectivity index for the difference between the IC50 values in the aggregation and contraction assay; type: functional
How it was run: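 Index compares IC₅₀ values from U-46619-induced rabbit aorta contraction with those from rabbit platelet-rich plasma aggregation. For aggregation, citrated carotid blood from male New Zealand rabbits (2.0–2.5 kg) gave PRP. PRP was pre-warmed 2 min at 37 °C, given compound for 2 min, then U-46619, with turbidimetric read-out. Each IC₅₀ is mean ± SEM by regression, from three dose groups of four preparations.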

Oryctolagus cuniculus [7] = organism: Oryctolagus cuniculus; assay: Displacement of specific binding of [3H]SQ-29,548 to rabbit gel-filtered platelets; type: functional
[8] = Rattus norvegicus, Thoracic aorta

| SMILES | IC50 (Rattus norvegicus [1]; [8]) [µM] | other results |
| --- | --- | --- |
| CC(C)c1cccc2c(CCCNS(=O)(=O)c3ccccc3)cc(C(=O)O)c-2c1 | 7.4 |  |
| Cc1cc(S(=O)(=O)NCCc2ccc(OCC(=O)O)cc2)c2cccccc1-2 | 190 |  |
| Cc1cc(S(=O)(=O)NCCc2ccc(OCC(=O)O)cc2)c2ccc(C(C)C)ccc1-2 | 84 |  |
| CC(C)c1ccc2c(CCNS(=O)(=O)c3ccccc3)cc(C(=O)O)c-2cc1 | 60 |  |
| CCCCc1cc(S(=O)(=O)NCCc2ccc(OCC(=O)O)cc2)c2cc(C(C)C)cccc1-2 | 32 |  |
| COc1ccc(S(=O)(=O)NCCCCc2cc(S(=O)(=O)[O-])c3ccc(C(C)C)ccc2-3)cc1.[Na+] |  | IC50 (Homo sapiens): > 100 µM; Agonist activity (Oryctolagus cuniculus [2]): 0; Agonist activity (Oryctolagus cuniculus [3]): 0; IC50 (Rattus norvegicus [5]): 0.0032 µM; Selectivity index [4]: 660 |
| CC(C)c1ccc2c(CCCNS(=O)(=O)c3ccccc3)cc(C(=O)O)c-2cc1 | 4.8 |  |
| CC(C)c1cc(S(=O)(=O)NCCc2ccc(OCC(=O)O)cc2)c2cccccc1-2 | 160 |  |
| CCc1cc(S(=O)(=O)NCCc2ccc(OCC(=O)O)cc2)c2ccc(C(C)C)ccc1-2 | 65 |  |
| CC(C)c1cccc2c(CCCCCNS(=O)(=O)c3ccccc3)cc(C(=O)O)c-2c1 | 2.6 |  |
| Cc1cc(S(=O)(=O)NCCc2ccc(OCC(=O)O)cc2)c2cc(C(C)C)cccc1-2 | 120 |  |
| CCCc1cc(S(=O)(=O)NCCc2ccc(OCC(=O)O)cc2)c2cccccc1-2 | 77 |  |
| CC(C)c1cccc2c(CCCCNS(=O)(=O)c3ccccc3)cc(C(=O)O)c-2c1 | 3.1 |  |
| CC(C)c1ccc2c(CC/C=C/CCNS(=O)(=O)c3ccccc3)cc(C(=O)O)c-2cc1 (stereo in doubt; 40) |  | IC50 (Rattus norvegicus [1]): 0.46 µM |
| CC(C)c1cccc2c(CCCCCCCNS(=O)(=O)c3ccccc3)cc(C(=O)O)c-2c1 | 0.93 |  |
| CC(C)c1ccc2c(/C=C/C(=O)O)cc(CCCCNS(=O)(=O)c3ccccc3)c-2cc1 | 21 |  |
| CCCCc1cc(S(=O)(=O)NCCc2ccc(OCC(=O)O)cc2)c2ccc(C(C)C)ccc1-2 | 19 |  |

| SMILES | IC50 (Rattus norvegicus [1]; [8]) [µM] | other results |
| --- | --- | --- |
| COc1ccccc2c(S(=O)(=O)NCCc3ccc(OCC(=O)O)cc3)cc(C)c1-2 | 190 |  |
| CC(C)c1cccc2c(CCNS(=O)(=O)c3ccccc3)cc(C(=O)O)c-2c1 | 15 |  |
| CC(C)c1ccc2c(CCCCNS(=O)(=O)c3cccc(C(F)(F)F)c3)cc(C(=O)O)c-2cc1 | 1.6 |  |
| O=C(O)c1cc(CCNS(=O)(=O)c2ccccc2)c2cccccc1-2 | 21 |  |
| CC(C)c1ccc2c(C(C)C)cc(S(=O)(=O)NCCc3ccc(OCC(=O)O)cc3)c-2cc1 | 25 |  |
| CCCCc1cc(S(=O)(=O)NCCc2ccc(OCC(=O)O)cc2)c2cccccc1-2 | 55 |  |
| O=C(O)COc1ccc(CCNS(=O)(=O)c2ccccc2)cc1 [SULOTROBAN] | 1.5 | Selectivity index [6]: 5 |
| CCCc1cc(S(=O)(=O)NCCc2ccc(OCC(=O)O)cc2)c2cc(C(C)C)cccc1-2 | 45 |  |
| CCc1cc(S(=O)(=O)NCCc2ccc(OCC(=O)O)cc2)c2cc(C(C)C)ccc(OC)c1-2 | 120 |  |
| CCc1cc(S(=O)(=O)NCCc2ccc(OCC(=O)O)cc2)c2cccccc1-2 | 56 |  |
| CC(C)c1ccc2c(CCCCNS(=O)(=O)c3ccc(F)cc3)cc(C(=O)O)c-2cc1 | 1.1 |  |
| O=C(O)c1cc(CCCNS(=O)(=O)c2ccccc2)c2cccccc1-2 | 4.8 |  |
| CCc1cc(S(=O)(=O)NCCc2ccc(OCC(=O)O)cc2)c2ccccc(OC)c1-2 | 110 |  |
| CCCc1cc(S(=O)(=O)NCCc2ccc(OCC(=O)O)cc2)c2ccc(C(C)C)ccc1-2 | 50 |  |
| CCc1cc(S(=O)(=O)NCCc2ccc(OCC(=O)O)cc2)c2cc(C(C)C)cccc1-2 | 56 |  |
| CC(C)c1ccc2c(CC/C=C/CCNS(=O)(=O)c3ccccc3)cc(C(=O)O)c-2cc1 (stereo in doubt; 39) |  | IC50 (Rattus norvegicus [1]): 0.052 µM |

The remaining molecules from weak to strong by IC50 (Rattus norvegicus [1]; [8]), led by results:

| IC50 (Rattus norvegicus [1]; [8]) [µM] | SMILES | other results |
| --- | --- | --- |
| 0.92 | CC(C)c1cccc2c(CCCCCCNS(=O)(=O)c3ccccc3)cc(C(=O)O)c-2c1 |  |
| 0.84 | O=C(O)c1cc(CCCCCNS(=O)(=O)c2ccccc2)c2cccccc1-2 |  |
| 0.57 | O=C(O)c1cc(CCCCNS(=O)(=O)c2ccccc2)c2cccccc1-2 |  |
| 0.3 | CC(C)c1ccc2c(CCCCNS(=O)(=O)c3ccccc3)cc(CC(=O)O)c-2cc1 |  |
| 0.16 | COc1ccc(S(=O)(=O)NCCCCc2cc(C(=O)O)c3ccc(C(C)C)ccc2-3)cc1 | Agonist activity (Oryctolagus cuniculus [2]): 0; Agonist activity (Oryctolagus cuniculus [3]): 0; Selectivity index [4]: > 233 |
| 0.14 | O=C(O)c1cc(CCCCCCNS(=O)(=O)c2ccccc2)c2cccccc1-2 |  |
| 0.14 | CC(C)c1ccc2c(C(=O)O)cc(-c3cccc(CCNS(=O)(=O)c4ccccc4)c3)c-2cc1 |  |
| 0.12 | CC(C)c1ccc2c(CCCCCCCNS(=O)(=O)c3ccccc3)cc(C(=O)O)c-2cc1 |  |
| 0.12 | CC(C)c1ccc2c(CCCCCNS(=O)(=O)c3ccccc3)cc(C(=O)O)c-2cc1 |  |
| 0.07 | CC(C)c1ccc2c(CCCCNS(=O)(=O)c3ccccc3)cc(C(=O)O)c-2cc1 | Selectivity index [6]: > 63 |
| 0.038 | O=C(O)c1cc(CCCCCCCCNS(=O)(=O)c2ccccc2)c2cccccc1-2 |  |
| 0.018 | O=C(O)c1cc(CCCCCCCNS(=O)(=O)c2ccccc2)c2cccccc1-2 |  |
| 0.017 | CC(C)c1ccc2c(CCCCNS(=O)(=O)c3ccccc3)cc(S(=O)(=O)[O-])c-2cc1.[Na+] | Agonist activity (Oryctolagus cuniculus [2]): 0; Agonist activity (Oryctolagus cuniculus [3]): 0; Selectivity index [4]: > 91 |
| 0.0053 | CC(C)c1ccc2c(CCCCNS(=O)(=O)c3ccc(Cl)cc3)cc(C(=O)O)c-2cc1 | Selectivity index [6]: > 667 |
| 0.0009 | CC(C)c1ccc2c(CCCCNS(=O)(=O)c3ccc(Cl)cc3)cc(S(=O)(=O)[O-])c-2cc1.[Na+] | IC50 (Homo sapiens): > 100 µM; Agonist activity (Oryctolagus cuniculus [2]): 0; Agonist activity (Oryctolagus cuniculus [3]): 0; IC50 (Oryctolagus cuniculus [7]): 0.014 µM; Selectivity index [4]: 378 |
